Reference: ChEMBL document CHEMBL4177702, “Design and synthesis of aminoester heterodimers containing flavone or chromone moieties as modulators of P-glycoprotein-based multidrug resistance (MDR)” (Bioorg Med Chem, 2018)
pIC50: −log10 of the molar value. Calls of active or inactive are those of the source. The rule behind the calls is not given here.

Tests used:
Type in all cases: cell-based
[1] = (§1) Inhibition of P-gp in human K562/Dox cells assessed as increase in nuclear accumulation of pirarubicin by spectrofluorometric assay; conditions: read-out: I50
K562 = assay: Cytotoxicity against human K562 cells assessed as reduction in cell viability at 1 to 3 uM after 72 hrs by MTT assay; conditions: k562, 72 h
Procedure, shortened: (§2)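 Exponentially growing cells (3×10^5 cells/mL) seeded at 10^4 cells/well and exposed to compound at 1.0 and 3.0 μM (diluted from 10^-2 M DMSO stocks in complete medium) for 72 h at 37 °C, 5% CO2. MTT added for 3 h, formazan dissolved in acidified isopropanol, absorbance at 570 nm. Toxicity expressed as proliferation relative to untreated control (100%).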

[2] = Cytotoxicity against human K562/Dox cells assessed as reduction in cell viability at 1 to 3 uM after 72 hrs by MTT assay; procedure, shortened: as §2
Homo sapiens [3] = organism: Homo sapiens; assay: Inhibition of P-gp in human K562/Dox cells assessed as nuclear accumulation of pirarubicin at 10^-5 M by spectrofluorometric assay relative to control
Homo sapiens [4] = organism: Homo sapiens; assay: as §1

Molecule `COc1cc(/C=C/C(=O)OCCCCCN(C)CCCCCOC(=O)c2cc(=O)c3c(OC)cccc3o2)cc(OC)c1OC` has a pIC50 [1] of 5.46.
For `COc1cc(/C=C/C(=O)OCCCCCN(C)CCCCCOC(=O)COc2ccc(-c3cc(=O)c4ccccc4o3)cc2)cc(OC)c1OC`, the Activity (K562) was “Non-Toxic”, the pIC50 [1] was 6.47 and the Activity [2] was “Non-Toxic”.
`COc1cc(/C=C/C(=O)OCCCN(C)CCCOC(=O)c2cc(=O)c3c(OC)cccc3o2)cc(OC)c1OC` showed an Efficacy (Homo sapiens [3]) of 4 to 30%.
For `COc1cc(/C=C/C(=O)OCCCCCN(CCCCCOC(=O)COc2ccc(-c3cc(=O)c4ccccc4o3)cc2)Cc2ccccc2)cc(OC)c1OC`, the pIC50 [1] was 6.37.
In the case of `COc1cc(/C=C/C(=O)OCCCN(C)CCCOC(=O)c2cc(=O)c3c(O)cc(O)cc3o2)cc(OC)c1OC`, the Activity (K562) was “Non-Toxic”, the Efficacy (Homo sapiens [3]) was 4 to 30% and the Activity [2] was “Non-Toxic”.
With `COc1cc(/C=C/C(=O)OCCOCCNCCOCCOC(=O)COc2ccc(-c3cc(=O)c4ccccc4o3)cc2)cc(OC)c1OC` the Activity (K562) was “Non-Toxic” and the Activity [2] was “Non-Toxic”.
`COc1cc(OC)c2c(=O)cc(C(=O)OCCCCCN(C)CCCCCOC(=O)/C=C/c3cc(OC)c(OC)c(OC)c3)oc2c1` gave a pIC50 [1] of 5.88.
`COc1cc(/C=C/C(=O)OCCCCCN(C)CCCCCOC(=O)c2cc(=O)c3c(O)cc(O)cc3o2)cc(OC)c1OC` gave a pIC50 [1] of 5.61.
With `COc1cc(/C=C/C(=O)OCCCCCNCCCCCOC(=O)COc2ccc(-c3cc(=O)c4ccccc4o3)cc2)cc(OC)c1OC` the pIC50 [1] was 5.88.
In the case of `COc1cc(/C=C/C(=O)OCCOCCN(C)CCOCCOC(=O)c2cc(=O)c3c(O)cc(O)cc3o2)cc(OC)c1OC`, the I50 (Homo sapiens [4]) was “inactive”.
With `COc1cc(/C=C/C(=O)OCCOCCN(C)CCOCCOC(=O)COc2ccc(-c3cc(=O)c4ccccc4o3)cc2)cc(OC)c1OC` the Activity (K562) was “Non-Toxic”, the pIC50 [1] was 5.91 and the Activity [2] was “Non-Toxic”.
With `COc1cc(/C=C/C(=O)OCCCN(C)CCCOC(=O)c2cc(=O)c3c(O)cccc3o2)cc(OC)c1OC` the Efficacy (Homo sapiens [3]) was 4 to 30%.
`COc1cc(/C=C/C(=O)OCCCCCN(C)CCCCCOC(=O)c2cc(=O)c3c(O)cccc3o2)cc(OC)c1OC` gave a pIC50 [1] of 6.46.
Work on `COc1cc(/C=C/C(=O)OCCCCCN(C)CCCCCOC(=O)COc2ccc(-c3cc(=O)c4c(O)cc(O)cc4o3)cc2)cc(OC)c1OC` yielded a pIC50 [1] of 6.02.
For `COc1cc(/C=C/C(=O)OCCCN(C)CCCOC(=O)COc2ccc(-c3cc(=O)c4c(O)cc(O)cc4o3)cc2)cc(OC)c1OC`, the Efficacy (Homo sapiens [3]) was 4 to 30%.
For `COc1cc(OC)c2c(=O)cc(C(=O)OCCCN(C)CCCOC(=O)/C=C/c3cc(OC)c(OC)c(OC)c3)oc2c1`, the Efficacy (Homo sapiens [3]) was 4 to 30%.
